These results are taken from ChEMBL document CHEMBL1157793, “Synthesis and antitumor activity of 1,5-disubstituted 1,2,4-triazoles as cis-restricted combretastatin analogues” (J Med Chem, 2010).

The test system of one experiment is HeLa. The experiment in a line: Antiproliferative activity against human HeLa cells after 72 hrs by MTT assay. The class given is functional, cell-based.
The test system of the next experiment is A549. Kind of experiment: Antiproliferative activity against human A549 cells after 72 hrs by MTT assay. In kind it is functional, cell-based. The following applies: A549, 72 h.
For a further experiment, the system named is HL-60. Kind of experiment: Antiproliferative activity against human HL60 cells after 72 hrs by MTT assay. The following applies: HL-60, 72 h. The class given is functional, cell-based. (Tetrazolium assays rely on reduction of a dye to a coloured formazan, in cell work by metabolically active cells.)
Another experiment has as its system Jurkat. The experiment in a line: Antiproliferative activity against human Jurkat cells after 72 hrs by MTT assay. In kind it is functional, cell-based. In short, it runs like this:
(§1)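 Cells seeded at 8×10^3 per well (Jurkat, HL-60, K562 in RPMI-1640; MCF7, A549, HeLa in DMEM; all with 10% FBS, penicillin/streptomycin), incubated 18 h at 37 °C, 5% CO2, then exposed to compound at varying concentrations in complete medium for 72 h.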

Another experiment deals with K562. Kind of experiment: Antiproliferative activity against human K562 cells after 72 hrs by MTT assay. The following applies: K562, 72 h. In kind it is functional, cell-based. A digest of the protocol: as §1
A further experiment has as its system MCF7. Kind of experiment: Antiproliferative activity against human MCF7 cells after 72 hrs by MTT assay. The class given is functional, cell-based. The following applies: MCF7, 72 h.
The species entered for another experiment is Bos taurus. The experiment in a line: Displacement of [3H]colchicine from bovine tubulin at 1 uM. A digest of the protocol:
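[3H]Colchicine binding inhibition measured with reaction mixtures of 1 µM tubulin, 5 µM [3H]colchicine and 1 µM test compound.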
Background: In a radioligand displacement assay an active substance lowers the binding of a labelled ligand.

Experiment [1] can be described thus: Inhibition of bovine brain tubulin polymerization after 20 mins by turbidimetry. Also noted: species or system Bos taurus. In short, it runs like this: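 Bovine brain tubulin (10 µM) preincubated with varying compound concentrations in glutamate buffer at 30 °C, chilled to 0 °C, 0.4 mM GTP added, then warmed to 30 °C in spectrophotometer; assembly followed by turbidity at 350 nm.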

pIC50: −log10 of the molar value.

In the case of `COc1cc(-n2ncnc2-c2ccccc2)cc(OC)c1OC`, the pIC50 in the experiment on HeLa, in the experiment on A549, in the experiment with HL-60, in the experiment with Jurkat, in the experiment with K562 and with MCF7 was < 5.00 each time.
As for `COc1cc(-c2ncnn2-c2ccc(F)cc2)cc(OC)c1OC`, the pIC50 in the experiment on HeLa, in the experiment on A549, in the experiment on HL-60, in the experiment with Jurkat, in the experiment on K562 and in the experiment on MCF7 was < 5.00 throughout.
Regarding `COc1cc(-c2ncnn2-c2ccc([N+](=O)[O-])cc2)cc(OC)c1OC`, the pIC50 in the experiment with HeLa, in the experiment with A549, in the experiment on HL-60, with Jurkat, in the experiment with K562 and with MCF7 was < 5.00 each time.
With `CCOc1ccccc1-c1ncnn1-c1cc(OC)c(OC)c(OC)c1`, the negative logarithm of the IC50 (pIC50) with HeLa, in the experiment with A549, in the experiment with HL-60, with Jurkat, in the experiment on K562 and in the experiment with MCF7 was < 5.00 throughout.
On to `CCOc1cccc(-c2ncnn2-c2cc(OC)c(OC)c(OC)c2)c1`, for which the pIC50 with HeLa, in the experiment on A549, in the experiment on HL-60, in the experiment with Jurkat, in the experiment with K562 and in the experiment with MCF7 was < 5.00 in each case.
On to `COc1ccc(/C=C\c2cc(OC)c(OC)c(OC)c2)cc1O` [COMBRETASTATIN A4], for which the pIC50 in the experiment with Jurkat and with K562 was 8.30 in each case. Moreover, the Activity in the experiment listed under Bos taurus was determined as 87%.
Consider `COc1cc(-c2ncnn2-c2cccc(N)c2)cc(OC)c1OC`, for which the negative-log IC50 (pIC50) with HeLa, in the experiment on A549, in the experiment on HL-60, in the experiment on Jurkat, with K562 and in the experiment on MCF7 was < 5.00 each time.
With `COc1cc(-n2ncnc2-c2cccc([N+](=O)[O-])c2)cc(OC)c1OC`, the pIC50 in the experiment on HeLa, in the experiment with A549, in the experiment on HL-60, in the experiment with Jurkat, in the experiment with K562 and in the experiment with MCF7 was < 5.00 in each case.
For the compound `COc1cc(-c2ncnn2-c2cccc(F)c2)cc(OC)c1OC`, the pIC50 in the experiment on HeLa, in the experiment with A549, with HL-60, with Jurkat, in the experiment with K562 and in the experiment on MCF7 was < 5.00 in each case.
Regarding `COc1cc(-n2ncnc2-c2cccc(F)c2)cc(OC)c1OC`, the negative logarithm of the IC50 (pIC50) in the experiment with HeLa, in the experiment on A549, with HL-60, with Jurkat, with K562 and in the experiment with MCF7 was < 5.00 throughout.
Turning to `COc1cc(-c2ncnn2-c2ccc(N)cc2)cc(OC)c1OC`, the pIC50 in the experiment with HeLa, in the experiment with A549, in the experiment on HL-60, in the experiment on Jurkat, in the experiment on K562 and in the experiment on MCF7 was < 5.00 throughout.
On to `COc1ccc(-n2ncnc2-c2cc(OC)c(OC)c(OC)c2)cc1`, for which the pIC50 in the experiment with HeLa is < 5.00; in the experiment with A549, < 5.00; in the experiment with HL-60, 5.21; with Jurkat, 7.03; in the experiment with K562 it was 5.44; in the experiment on MCF7, 5.13. Besides, in experiment [1], the pIC50 is 4.80.
As to `COc1cc(-c2ncnn2-c2ccc(Cl)c(Cl)c2)cc(OC)c1OC`, the pIC50 in the experiment with HeLa, in the experiment with A549, with HL-60, in the experiment on Jurkat, in the experiment on K562 and in the experiment on MCF7 was < 5.00 throughout.
With `COc1cc(-c2ncnn2-c2ccc(Cl)cc2Cl)cc(OC)c1OC`, the pIC50 in the experiment with HeLa, in the experiment with A549, in the experiment on HL-60, in the experiment with Jurkat, in the experiment with K562 and with MCF7 was < 5.00 in each case.
Regarding `COc1cc(-n2ncnc2-c2ccc(Cl)cc2)cc(OC)c1OC`, the pIC50 in the experiment on HeLa, in the experiment with A549, with HL-60, in the experiment with Jurkat, with K562 and in the experiment on MCF7 was < 5.00 in each case.
In the case of `COc1cc(-n2ncnc2-c2ccc(Cl)c(Cl)c2)cc(OC)c1OC`, the pIC50 in the experiment on HeLa, in the experiment with A549, in the experiment with HL-60, with Jurkat, in the experiment on K562 and in the experiment on MCF7 was < 5.00 each time.
`COc1cc(-c2ncnn2-c2cccc([N+](=O)[O-])c2)cc(OC)c1OC`: the pIC50 with HeLa, in the experiment on A549, with HL-60, with Jurkat, with K562 and in the experiment on MCF7 was < 5.00 in each case.
`COc1cc(-n2ncnc2-c2cccc(Cl)c2)cc(OC)c1OC`: the pIC50 in the experiment with HeLa, in the experiment with A549, in the experiment with HL-60, in the experiment on Jurkat, in the experiment on K562 and in the experiment with MCF7 was < 5.00 throughout.
On to `COc1cc(-n2ncnc2-c2ccc(F)cc2)cc(OC)c1OC`, for which the pIC50 in the experiment with HeLa, in the experiment with A549, with HL-60, in the experiment with Jurkat, in the experiment with K562 and with MCF7 was < 5.00 in each case.
As to `COc1cc(-c2ncnn2-c2ccc(Cl)cc2)cc(OC)c1OC`, the pIC50 in the experiment on HeLa, with A549, in the experiment with HL-60, with Jurkat, with K562 and in the experiment on MCF7 was < 5.00 in each case.
Take `COc1ccc(-c2ncnn2-c2cc(OC)c(OC)c(OC)c2)cc1`: the pIC50 in the experiment on HeLa is 6.55; in the experiment with A549, 6.28; in the experiment with HL-60, 6.92; in the experiment with Jurkat, 7.30; with K562 it was 6.02; in the experiment on MCF7 it was 6.44. The pIC50 in experiment [1] is 5.64. The compound further yielded an Activity in the experiment listed under Bos taurus of 55%.
On to `COc1cc(-n2ncnc2-c2ccc(OC(C)C)cc2)cc(OC)c1OC`, for which the pIC50 is 6.22 in the experiment on HeLa; < 5.00 in the experiment on A549; 6.15 in the experiment on HL-60; 6.19 with Jurkat; 6.10 with K562; 6.21 with MCF7. The compound also gave a pIC50 in experiment [1] of 5.29. In addition, the Activity in the experiment listed under Bos taurus is 37%.
Consider `COc1cc(-n2ncnc2-c2ccc(OC(F)(F)F)cc2)cc(OC)c1OC`, for which the pIC50 in the experiment with HeLa, in the experiment with A549, in the experiment on HL-60, in the experiment on Jurkat, in the experiment with K562 and in the experiment on MCF7 was < 5.00 each time.
With `COc1cc(-n2ncnc2-c2ccc(C)cc2)cc(OC)c1OC`, the pIC50 with HeLa is 6.60; in the experiment on A549 it was 5.96; in the experiment with HL-60, 7.05; with Jurkat, 6.52; in the experiment on K562, < 5.00; in the experiment with MCF7 it was 6.27. For the same compound, the pIC50 in experiment [1] is 5.41. The compound further registered an Activity in the experiment listed under Bos taurus of 33%.
As to `COc1cc(-n2ncnc2-c2ccc(SC)cc2)cc(OC)c1OC`, the pIC50 with HeLa was 6.82; in the experiment with A549, 6.10; in the experiment on HL-60, 6.30; with Jurkat, 7.30; in the experiment on K562 it was 6.47; with MCF7, 6.41. The pIC50 in experiment [1] is 5.44. Further, the Activity in the experiment listed under Bos taurus worked out at 38%.
In the case of `COc1ccccc1-c1ncnn1-c1cc(OC)c(OC)c(OC)c1`, the pIC50 in the experiment with HeLa, in the experiment on A549, in the experiment on HL-60, in the experiment on Jurkat, in the experiment with K562 and with MCF7 was < 5.00 in each case.
Turning to `COc1cccc(-c2ncnn2-c2cc(OC)c(OC)c(OC)c2)c1`, the pIC50 with HeLa, in the experiment with A549, in the experiment with HL-60, in the experiment with Jurkat, in the experiment with K562 and in the experiment with MCF7 was < 5.00 each time.
With `COc1cc(-c2ncnn2-c2ccccc2)cc(OC)c1OC`, the pIC50 in the experiment with HeLa, in the experiment on A549, in the experiment on HL-60, with Jurkat, in the experiment with K562 and with MCF7 was < 5.00 each time.

What is called pIC50 is the IC50 on a negative log10 scale, so that one unit is a factor of ten. Lower therefore signals a large IC50.
